ChEMBL document CHEMBL1156908, “Characterization of tunable piperidine and piperazine carbamates as inhibitors of endocannabinoid hydrolases” (J Med Chem, 2010)
The source made the active and inactive calls. The calls are words filed in the database; no cut-off is given here.

Key:
[1] = molecular target: T1, Fatty-acid amide hydrolase 1 (Mus musculus, UniProt O08914); assay: Inhibition of FAAH in mouse brain membrane; assay type: cell membranes
T1 sequence (O08914 whole entry): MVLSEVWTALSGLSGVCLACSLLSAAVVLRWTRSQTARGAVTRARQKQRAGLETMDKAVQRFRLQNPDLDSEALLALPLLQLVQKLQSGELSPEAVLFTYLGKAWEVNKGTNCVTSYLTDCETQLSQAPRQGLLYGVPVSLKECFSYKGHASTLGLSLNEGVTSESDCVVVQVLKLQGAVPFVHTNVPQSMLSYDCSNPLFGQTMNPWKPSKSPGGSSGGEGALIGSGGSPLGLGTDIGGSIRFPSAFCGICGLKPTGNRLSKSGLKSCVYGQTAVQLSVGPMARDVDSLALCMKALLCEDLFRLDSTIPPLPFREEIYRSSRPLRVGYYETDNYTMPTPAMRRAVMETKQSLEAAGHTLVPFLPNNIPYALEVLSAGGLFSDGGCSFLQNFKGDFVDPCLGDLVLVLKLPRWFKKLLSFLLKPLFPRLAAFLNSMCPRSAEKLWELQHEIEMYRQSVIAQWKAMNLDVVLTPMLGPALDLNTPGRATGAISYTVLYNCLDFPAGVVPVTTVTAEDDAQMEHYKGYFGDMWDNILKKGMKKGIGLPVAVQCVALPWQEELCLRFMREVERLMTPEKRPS
Procedure, shortened: (§1)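 Mouse brain membrane fraction (Dounce homogenized in PBS pH 7.5, 1,400 × g debris spin, 64,000 × g 45 min pellet, resuspended) at 1 mg/ml in PBS. Inhibitor preincubated 30 min at 37°C, then FP-rhodamine 1 μM final for 30 min at 25°C. SDS-PAGE with in-gel fluorescence scanning. IC50 from fitted integrated band intensities, mean of at least triplicates.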

[2] = molecular target: T2, Monoglyceride lipase (Mus musculus, UniProt O35678); assay: Inhibition of MAGL in mouse brain membrane; assay type: cell membranes; procedure, shortened: as §1
T2 sequence (O35678 whole entry): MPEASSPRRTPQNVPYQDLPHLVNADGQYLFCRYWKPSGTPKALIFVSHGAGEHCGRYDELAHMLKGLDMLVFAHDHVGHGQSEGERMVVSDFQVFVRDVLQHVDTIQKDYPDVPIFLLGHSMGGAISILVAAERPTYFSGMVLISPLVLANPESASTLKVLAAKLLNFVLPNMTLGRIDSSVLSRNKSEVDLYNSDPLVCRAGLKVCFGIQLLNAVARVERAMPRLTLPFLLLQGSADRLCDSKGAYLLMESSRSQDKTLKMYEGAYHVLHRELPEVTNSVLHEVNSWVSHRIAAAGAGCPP

[3] = molecular target: T3, Monoacylglycerol lipase ABHD6 (Mus musculus, UniProt Q8R2Y0); assay: Inhibition of ABHD6 in mouse brain membrane; assay type: cell membranes; procedure, shortened: as §1
T3 sequence (Q8R2Y0 whole entry): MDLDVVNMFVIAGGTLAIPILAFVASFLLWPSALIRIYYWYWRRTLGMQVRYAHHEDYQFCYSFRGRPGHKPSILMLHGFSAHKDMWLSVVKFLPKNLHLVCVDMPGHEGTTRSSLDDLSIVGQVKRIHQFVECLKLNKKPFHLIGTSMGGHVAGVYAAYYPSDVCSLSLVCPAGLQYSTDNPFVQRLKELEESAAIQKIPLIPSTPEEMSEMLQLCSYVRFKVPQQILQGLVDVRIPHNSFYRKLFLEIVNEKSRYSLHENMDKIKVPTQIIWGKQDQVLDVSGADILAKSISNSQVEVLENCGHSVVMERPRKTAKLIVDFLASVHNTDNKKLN

[4] = molecular target: T4, Patatin-like phospholipase domain-containing protein 6 (Mus musculus) (UniProt Q3TRM4); assay: Inhibition of NTE in mouse brain membrane at 100 uM; assay type: cell membranes
T4 sequence (whole entry): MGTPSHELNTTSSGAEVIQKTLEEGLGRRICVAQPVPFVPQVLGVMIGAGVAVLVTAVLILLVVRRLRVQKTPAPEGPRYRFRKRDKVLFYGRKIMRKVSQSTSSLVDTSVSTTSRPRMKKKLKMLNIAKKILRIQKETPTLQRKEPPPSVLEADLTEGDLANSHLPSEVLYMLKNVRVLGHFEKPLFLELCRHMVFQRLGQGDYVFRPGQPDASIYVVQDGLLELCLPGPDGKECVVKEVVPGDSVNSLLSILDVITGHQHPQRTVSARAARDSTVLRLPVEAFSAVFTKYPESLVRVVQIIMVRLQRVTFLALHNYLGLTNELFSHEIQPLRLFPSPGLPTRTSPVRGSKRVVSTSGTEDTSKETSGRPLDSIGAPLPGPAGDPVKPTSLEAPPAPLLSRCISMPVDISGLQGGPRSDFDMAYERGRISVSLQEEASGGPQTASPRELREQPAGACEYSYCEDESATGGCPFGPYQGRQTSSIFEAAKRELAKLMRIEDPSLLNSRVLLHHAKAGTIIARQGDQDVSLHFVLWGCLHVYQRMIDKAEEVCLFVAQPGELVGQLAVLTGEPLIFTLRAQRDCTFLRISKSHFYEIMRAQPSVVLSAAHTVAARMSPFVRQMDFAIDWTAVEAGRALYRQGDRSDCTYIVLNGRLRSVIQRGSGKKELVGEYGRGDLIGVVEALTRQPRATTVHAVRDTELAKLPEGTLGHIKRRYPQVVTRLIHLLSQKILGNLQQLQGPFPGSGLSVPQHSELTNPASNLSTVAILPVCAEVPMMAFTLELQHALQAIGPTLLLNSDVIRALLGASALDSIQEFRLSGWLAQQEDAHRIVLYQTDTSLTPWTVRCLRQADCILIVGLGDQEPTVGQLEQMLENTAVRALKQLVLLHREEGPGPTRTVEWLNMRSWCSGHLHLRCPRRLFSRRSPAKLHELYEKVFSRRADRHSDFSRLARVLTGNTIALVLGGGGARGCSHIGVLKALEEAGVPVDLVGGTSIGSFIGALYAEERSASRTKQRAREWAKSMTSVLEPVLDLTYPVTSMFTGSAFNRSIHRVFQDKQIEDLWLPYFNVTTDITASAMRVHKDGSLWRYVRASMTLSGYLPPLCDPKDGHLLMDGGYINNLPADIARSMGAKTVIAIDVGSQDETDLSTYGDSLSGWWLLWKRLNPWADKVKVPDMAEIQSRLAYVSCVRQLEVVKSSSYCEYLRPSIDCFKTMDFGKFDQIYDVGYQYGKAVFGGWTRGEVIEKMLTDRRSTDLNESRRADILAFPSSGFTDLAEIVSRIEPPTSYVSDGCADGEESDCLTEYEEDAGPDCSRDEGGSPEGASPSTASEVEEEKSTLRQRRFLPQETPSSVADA
Procedure, shortened: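 Competitive ABPP on mouse brain membrane proteome at 1 mg/ml in PBS. Inhibitor at 100 μM for 30 min at 37°C, then FP-rhodamine 1 μM final for 30 min at 25°C. SDS-PAGE and in-gel fluorescence scanning. Percent loss of NTE band labeling.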

[5] = molecular target: T5, Patatin-like phospholipase domain-containing protein 6 (Mus musculus, UniProt Q3TRM4); assay: Inhibition of NTE in mouse brain membrane; assay type: cell membranes; procedure, shortened: as §1
T5 sequence (Q3TRM4 whole entry): T4 sequence (whole entry)

[6] = system: Mus musculus; assay: In vivo inhibition of FAAH in mouse at 20 mg/kg, ip; assay type: functional, organism-based; set-up: dose 20 mg/kg
[7] = system: Mus musculus; assay: In vivo inhibition of FAAH in mouse at 100 mg/kg, po; assay type: functional, organism-based; set-up: dose 100 mg/kg
[8] = system: Mus musculus; assay: Toxicity in mouse assessed as death at 20 mg/kg, ip for 6 days; assay type: organism-based; set-up: dose 20 mg/kg, route intraperitoneal; details: in vivo, 144 h
[9] = system: Mus musculus; assay: In vivo inhibition of MAGL in mouse at 20 mg/kg, ip; assay type: functional, organism-based; set-up: dose 20 mg/kg
[10] = system: Mus musculus; assay: In vivo inhibition of MAGL in mouse at 100 mg/kg, po; assay type: functional, organism-based; set-up: dose 100 mg/kg
[11] = species: Mus musculus; assay: Selectivity ratio of IC50 for mouse FAAH to IC50 for mouse MAGL
Procedure, shortened: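 Competitive ABPP on mouse brain membrane proteome (Dounce-homogenized in PBS pH 7.5, 64,000 × g pellet, resuspended), diluted to 1 mg/ml in PBS. Inhibitor preincubated 30 min at 37°C, then FP-rhodamine 1 μM final for 30 min at 25°C. SDS-PAGE and in-gel fluorescence scanning. IC50s for FAAH and MAGL come from integrated band intensities, means of ≥3 runs; the ratio is taken from these.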

Structure (SMILES) | IC50 [1] [nM] | IC50 [2] [nM] | IC50 [3] [nM] | inhibition [4] [%] | IC50 [5] [µM] | Activity [6] | Activity [7] | Activity [8] | Activity [9] | Activity [10] | Ratio IC50 [11]
O=C(Oc1ccc([N+](=O)[O-])cc1)N1CCN(Cc2cccc(Oc3ccccn3)c2)CC1 | 40 | 50 | 60 | 73 | 1.27 | – | – | – | – | – | –
O=C(Oc1ccc([N+](=O)[O-])cc1)N1CCN(Cc2cc(Br)ccc2O)CC1 | 720 | 90 | 130 | 73 | 3.24 | – | – | – | – | – | –
O=C(Oc1ccc([N+](=O)[O-])cc1)N1CCN(Cc2cccc(Oc3cc(Cl)cc(Cl)c3)c2)CC1 | > 100000 | > 100000 | > 100000 | 0 | > 100 | – | – | – | – | – | –
O=C(Oc1ccc([N+](=O)[O-])cc1)N1CCN(Cc2ccc(-c3ccccc3OC(F)(F)F)o2)CC1 | 5 | 70 | 180 | 81 | 0.57 | – | – | – | – | – | –
COc1ccc(Oc2cccc(CN3CCN(C(=O)Oc4ccc([N+](=O)[O-])cc4)CC3)c2)cc1 | 90 | 130 | 460 | 60 | 2.9 | – | – | – | – | – | –
O=C(Oc1ccc([N+](=O)[O-])cc1)N1CCN(Cc2cccc(Oc3ccccc3)c2)CC1 | 13 | – | 50 | 50 | > 50 | inactive | inactive | Non-toxic | inactive | inactive | –
O=C(Oc1ccc([N+](=O)[O-])cc1)N1CCN(Cc2cccc(Oc3cccc(C(F)(F)F)c3)c2)CC1 | 5 | 300 | 320 | 57 | 14.4 | – | – | – | – | – | –
O=C(Oc1ccc([N+](=O)[O-])cc1)N1CCC(C(O)(c2ccccc2)c2ccccc2)CC1 | 4340 | 690 | 1100 | – | – | – | – | – | – | – | 6
COc1cccc(C(O)(c2cccc(OC)c2)C2CCN(C(=O)Oc3ccc([N+](=O)[O-])cc3)CC2)c1 | 5830 | 560 | 460 | – | – | – | – | – | – | – | 10
O=C(Oc1ccc([N+](=O)[O-])cc1)N1CCN(C2c3ccccc3Oc3ccccc32)CC1 | 9000 | 6120 | 2120 | – | – | – | – | – | – | – | 2
COc1ccc(C(c2ccc(OC)cc2)C2CCN(C(=O)Oc3ccc([N+](=O)[O-])cc3)CC2)cc1 | 40100 | 73 | 550 | – | – | – | – | – | – | – | 549
Cc1ccc(Oc2cccc(CN3CCN(C(=O)Oc4ccc([N+](=O)[O-])cc4)CC3)c2)cc1 | 40 | 500 | 1130 | 70 | 3 | – | – | – | – | – | –
O=C(Oc1ccc([N+](=O)[O-])cc1)N1CCN(C(c2ccc(F)cc2)c2ccc(F)cc2)CC1 | 5410 | 200 | 900 | – | – | – | – | – | – | – | 27
